Source: ChEMBL document CHEMBL3588757, “Structure-based design, synthesis and biological testing of piperazine-linked bis-epipodophyllotoxin etoposide analogs” (Bioorg Med Chem, 2015)

Key:
[1] = tested on: MOLT-4; assay: Cytotoxicity against human MOLT4 cells assessed as cell growth at 0.5 uM by SRB assay; assay type: functional; details: read-out: Activity
[2] = tested on: SNB-75; assay: Cytotoxicity against human SNB75 cells assessed as cell growth at 0.5 uM by SRB assay; assay type: functional; details: read-out: Activity
[3] = tested on: A498; assay: Cytotoxicity against human A498 cells by SRB assay; assay type: functional
[4] = tested on: MDA-MB-468; assay: Cytotoxicity against human MDA-MB-468 cells assessed as cell growth at 0.5 uM by SRB assay; assay type: functional; details: read-out: Activity
[5] = tested on: CAKI-1; assay: Cytotoxicity against human Caki1 cells assessed as cell growth at 50 uM by SRB assay; assay type: functional; details: read-out: Activity
[6] = tested on: SN12C; assay: Cytotoxicity against human SN12C cells assessed as cell growth at 5 uM by SRB assay; assay type: functional; details: read-out: Activity
[7] = tested on: OVCAR-5; assay: Cytotoxicity against human OVCAR5 cells assessed as cell growth at 0.5 uM by SRB assay; assay type: functional; details: read-out: Activity
[8] = tested on: COLO 205; assay: Cytotoxicity against human COLO205 cells assessed as cell growth at 0.5 uM by SRB assay; assay type: functional; details: read-out: Activity
[9] = tested on: CAKI-1; assay: Cytotoxicity against human Caki1 cells by SRB assay; assay type: functional
[10] = tested on: ACHN; assay: Cytotoxicity against human ACHN cells assessed as cell growth at 0.5 uM by SRB assay; assay type: functional; details: read-out: Activity
[11] = tested on: NCI-H322M; assay: Cytotoxicity against human NCI-H322M cells assessed as cell growth at 0.005 uM by SRB assay; assay type: functional; details: read-out: Activity
[12] = tested on: T47D; assay: Cytotoxicity against human T47D cells assessed as cell growth at 5 uM by SRB assay; assay type: functional; details: read-out: Activity
[13] = tested on: SF-268; assay: Cytotoxicity against human SF268 cells assessed as cell growth at 0.05 uM by SRB assay; assay type: functional; details: read-out: Activity
[14] = tested on: NCI-H522; assay: Cytotoxicity against human NCI-H522 cells by SRB assay; assay type: functional
Method in brief: (§1)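 NCI-60 panel screen; 5-dose testing giving GI50 per cell line, plus a single 10 µM one-dose test. Method details not given beyond the NCI screen.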

[15] = tested on: RXF 393; assay: Cytotoxicity against human RXF393 cells assessed as cell growth at 0.05 uM by SRB assay; assay type: functional; details: read-out: Activity
[16] = tested on: OVCAR-5; assay: Cytotoxicity against human OVCAR5 cells assessed as cell growth at 0.05 uM by SRB assay; assay type: functional; details: read-out: Activity
[17] = tested on: SK-MEL-28; assay: Cytotoxicity against human SK-MEL-28 cells assessed as cell growth at 0.05 uM by SRB assay; assay type: functional; details: read-out: Activity
[18] = tested on: BT-549; assay: Cytotoxicity against human BT549 cells assessed as cell growth at 5 uM by SRB assay; assay type: functional; details: read-out: Activity
[19] = tested on: HCC 2998; assay: Cytotoxicity against human HCC2998 cells assessed as cell growth at 5 uM by SRB assay; assay type: functional; details: read-out: Activity
Method in brief: (§2)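 Measured in the NCI-60 human tumour cell line panel using five-dose testing. Growth was recorded at each dose for each cell line, and a GI50 was derived for each line.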

[20] = tested on: MDA-MB-435; assay: Cytotoxicity against human MDA-MB-435 cells assessed as cell growth at 5 uM by SRB assay; assay type: functional; details: read-out: Activity
[21] = tested on: TK-10; assay: Cytotoxicity against human TK10 cells assessed as cell growth at 0.05 uM by SRB assay; assay type: functional; details: read-out: Activity
[22] = Cytotoxicity against human NCI-ADR-RES cells assessed as cell growth at 0.5 uM by SRB assay; assay type: functional; details: read-out: Activity
[23] = tested on: NCI-H522; assay: Cytotoxicity against human NCI-H522 cells assessed as cell growth at 0.05 uM by SRB assay; assay type: functional; details: read-out: Activity
[24] = tested on: ACHN; assay: Cytotoxicity against human ACHN cells assessed as cell growth at 0.005 uM by SRB assay; assay type: functional; details: read-out: Activity
[25] = tested on: U-251; assay: Cytotoxicity against human U251 cells assessed as cell growth at 50 uM by SRB assay; assay type: functional; details: read-out: Activity
[26] = tested on: RPMI-8226; assay: Cytotoxicity against human RPMI8226 cells assessed as cell growth at 50 uM by SRB assay; assay type: functional; details: read-out: Activity
[27] = tested on: UACC-62; assay: Cytotoxicity against human UACC62 cells by SRB assay; assay type: functional; method in brief: as §1
[28] = tested on: SK-MEL-2; assay: Cytotoxicity against human SK-MEL-2 cells assessed as cell growth at 0.05 uM by SRB assay; assay type: functional; details: read-out: Activity
[29] = tested on: A498; assay: Cytotoxicity against human A498 cells assessed as cell growth at 0.05 uM by SRB assay; assay type: functional; details: read-out: Activity
[30] = tested on: OVCAR-3; assay: Cytotoxicity against human OVCAR3 cells assessed as cell growth at 50 uM by SRB assay; assay type: functional; details: read-out: Activity
[31] = tested on: SF-268; assay: Cytotoxicity against human SF268 cells assessed as cell growth at 5 uM by SRB assay; assay type: functional; details: read-out: Activity
[32] = tested on: SW-620; assay: Cytotoxicity against human SW620 cells assessed as cell growth at 50 uM by SRB assay; assay type: functional; details: read-out: Activity
[33] = tested on: ACHN; assay: Cytotoxicity against human ACHN cells assessed as cell growth at 50 uM by SRB assay; assay type: functional; details: read-out: Activity
[34] = tested on: SR; assay: Cytotoxicity against human SR cells assessed as cell growth at 0.05 uM by SRB assay; assay type: functional; details: read-out: Activity
[35] = tested on: HCT-116; assay: Cytotoxicity against human HCT116 cells assessed as cell growth at 5 uM by SRB assay; assay type: functional; details: read-out: Activity; method in brief: as §2
[36] = Cytotoxicity against human Hs578T cells assessed as cell growth at 0.005 uM by SRB assay; assay type: functional; details: Hs-578T, read-out: Activity; method in brief: as §2
[37] = tested on: KM12; assay: Cytotoxicity against human KM12 cells assessed as cell growth at 0.005 uM by SRB assay; assay type: functional; details: read-out: Activity
[38] = tested on: OVCAR-5; assay: Cytotoxicity against human OVCAR5 cells by SRB assay; assay type: functional; method in brief: as §1
[39] = tested on: 786-0; assay: Cytotoxicity against human 786-0 cells assessed as cell growth at 0.05 uM by SRB assay; assay type: functional; details: read-out: Activity
[40] = Cytotoxicity against etoposide-resistant human K/VP.5 cells assessed as cell growth inhibition after 72 hrs by MTS assay; assay type: functional, cell-based; details: K/VP.5, 72 h
Method in brief: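 K/VP.5 cells are a K562-derived subline, 26-fold etoposide-resistant, with decreased topoisomerase IIα mRNA and protein. Cells were grown in suspension in αMEM with 10% fetal calf serum. Drugs were given from DMSO stocks, with final DMSO typically 0.4% or less. Read-out was MTS absorbance after 72 h. Typically nine concentrations were run in duplicate on two days. IC50 came from a four-parameter logistic fit.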

[41] = tested on: BT-549; assay: Cytotoxicity against human BT549 cells assessed as cell growth at 0.005 uM by SRB assay; assay type: functional; details: read-out: Activity
[42] = read-out: LC50 (the source's name)
[43] = read-out: pLC50 (the source's name) (converted)

## COc1cc([C@@H]2c3cc4c(cc3[C@@H](NC(=O)CN3CCN(CCCCCCN5CCN(CC(=O)N[C@@H]6c7cc8c(cc7[C@@H](c7cc(OC)c(O)c(OC)c7)[C@H]7C(=O)OC[C@@H]76)OCO8)CC5)CC3)[C@H]3COC(=O)[C@H]23)OCO4)cc(OC)c1O
[1]
  growth at 0.5 µM: 23%
[2]
  growth at 0.5 µM: 61%
[3]; read-out: GI50
  GI50: 5.74 µM
[3]; [42]
  CC50: > 50 µM
[3]; read-out: TGI
  TGI: 35.2 µM
[3]; read-out: pGI50 (converted)
  GI50: 5.75 µM
[3]; [43]
  CC50: > 50.1 µM
[3]; read-out: pTGI (converted)
  TGI: 35.5 µM
[4]
  growth at 0.5 µM: 83%
[5]
  growth at 50 µM: 57%
[6]
  growth at 5 µM: 11%
[7]
  growth at 0.5 µM: 86%
[8]
  growth at 0.5 µM: 60%
[9]; read-out: GI50
  GI50: > 50 µM
[9]; [42]
  CC50: > 50 µM
[9]; read-out: TGI
  TGI: > 50 µM
[9]; read-out: pGI50 (converted)
  GI50: > 50.1 µM
[9]; [43]
  CC50: > 50.1 µM
[9]; read-out: pTGI (converted)
  TGI: > 50.1 µM
[10]
  growth at 0.5 µM: 95%
[11]
  growth at 0.005 µM: 98%
[12]
  growth at 5 µM: 31%
[13]
  growth at 0.05 µM: 100%
[14]; read-out: GI50
  GI50: 5.13 µM
[14]; [42]
  CC50: > 50 µM
[14]; read-out: TGI
  TGI: 28.8 µM
[14]; read-out: pGI50 (converted)
  GI50: 5.13 µM
[14]; [43]
  CC50: > 50.1 µM
[14]; read-out: pTGI (converted)
  TGI: 28.8 µM
[15]
  growth at 0.05 µM: 92%
[16]
  growth at 0.05 µM: 89%
[17]
  growth at 0.05 µM: 106%
[18]
  growth at 5 µM: -5%
[19]
  growth at 5 µM: 73%
[20]
  growth at 5 µM: 57%
[21]
  growth at 0.05 µM: 98%
[22]
  growth at 0.5 µM: 106%
[23]
  growth at 0.05 µM: 99%
[24]
  growth at 0.005 µM: 94%
[25]
  growth at 50 µM: -10%
[26]
  growth at 50 µM: -13%
[27]; read-out: GI50
  GI50: 1.55 µM
[27]; [42]
  CC50: > 50 µM
[27]; read-out: TGI
  TGI: 35.7 µM
[27]; read-out: pGI50 (converted)
  GI50: 1.55 µM
[27]; [43]
  CC50: > 50.1 µM
[27]; read-out: pTGI (converted)
  TGI: 35.5 µM
[28]
  growth at 0.05 µM: 100%
[29]
  growth at 0.05 µM: 96%
[30]
  growth at 50 µM: 11%
[31]
  growth at 5 µM: 20%
[32]
  growth at 50 µM: 4%
[33]
  growth at 50 µM: 37%
[34]
  growth at 0.05 µM: 64%
[35]
  growth at 5 µM: 40%
[36]
  growth at 0.005 µM: 95%
[37]
  growth at 0.005 µM: 103%
[38]; read-out: GI50
  GI50: 7.24 µM
[38]; [42]
  CC50: > 50 µM
[38]; read-out: TGI
  TGI: > 50 µM
[38]; read-out: pGI50 (converted)
  GI50: 7.24 µM
[38]; [43]
  CC50: > 50.1 µM
[38]; read-out: pTGI (converted)
  TGI: > 50.1 µM
[39]
  growth at 0.05 µM: 96%
[40]
  IC50: 0.88 µM
[41]
  growth at 0.005 µM: 86%
